From article PMC8717676 (The Journal of nutritional biochemistry, 2011)
“And” between values parts separate entries of the source, which are not always exact repeats. Identical values can stand only once. Like-named read-outs stand apart in the source and are kept apart here.

What was measured:
[1] = molecular target: membrane-bound F1Fo-ATPase (Escherichia coli, UniProt P0ABA6+P0ABB0+P0ABB4); assay: ATP hydrolysis by membrane vesicles; format: biochemical, E. coli; details: for IC50: two replicates of 5-6 concentrations
F1-ATPase = F1-ATPase (Escherichia coli, UniProt P0ABA6+P0ABB0+P0ABB4); assay: ATP hydrolysis by purified F1-ATPase, colorimetric phosphate release; format: biochemical, E. coli; details: for IC50: read-out: F1-ATPase Activity IC50
[2] = molecular target: NDH-2 (alternative NADH dehydrogenase) (Escherichia coli, UniProt P00393); assay: NDH-2 NADH oxidase activity in membrane vesicles of strain BA14; format: biochemical, E. coli
NDH-1 (Complex I) = NDH-1 (Complex I) (Escherichia coli, UniProt P31979); assay: NDH-1 NADH oxidase activity in membrane vesicles; format: biochemical, E. coli; details: for NDH-1 Deamino-NADH oxidase Maximum inhibition: strain 1100 membranes
[3] = tested on: ATP synthase from E. coli; details: cited from earlier work
[4] = tested on: rat liver mitochondrial ATP synthase; details: read-out: IC50, rat liver mitochondrial ATP synthase; cited from earlier work
[5] = tested on: superoxide production by NDH-1 and NDH-2; format: biochemical, E. coli
Summary of the method: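 E. coli membrane vesicles, prepared at pH 6.0, from strain MWC215 (no NDH-2) or BA14 (nuo deletion, no NDH-1); 200 μg in 0.2 ml of 50 mM MOPS pH 7.3 with 10 mM MgCl2. Preincubated 5 min with increasing test compound, then 5 μM MitoSOX plus 1.25 mM NADH added. Dark, 15 min, 30 °C; fluorescence 510/580 nm. Background controls: no NADH; SOD (150 units).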

[6] = membrane vesicles from wild type strain 1100
[7] = read-out: Membrane-bound ATPase Activity IC50, membrane vesicles from wild type strain 1100
[8] = read-out: NDH-2 NADH oxidase IC50, strain BA14 membranes, 250 μM NADH

Sequence of NDH-2 (alternative NADH dehydrogenase) (P00393 whole entry): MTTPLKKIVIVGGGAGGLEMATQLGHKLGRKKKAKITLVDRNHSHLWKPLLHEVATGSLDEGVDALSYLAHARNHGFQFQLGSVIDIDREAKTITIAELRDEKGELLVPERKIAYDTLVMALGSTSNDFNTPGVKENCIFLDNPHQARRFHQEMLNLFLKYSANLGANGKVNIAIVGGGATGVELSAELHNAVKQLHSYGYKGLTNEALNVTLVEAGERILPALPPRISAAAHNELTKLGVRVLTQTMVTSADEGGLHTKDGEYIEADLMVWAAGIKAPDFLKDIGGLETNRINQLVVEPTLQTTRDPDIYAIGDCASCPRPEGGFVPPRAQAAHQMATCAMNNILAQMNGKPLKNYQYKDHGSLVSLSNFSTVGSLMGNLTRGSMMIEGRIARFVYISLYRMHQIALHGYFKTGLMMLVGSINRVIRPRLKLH
Sequence of F1-ATPase (P0A6E6 2-139): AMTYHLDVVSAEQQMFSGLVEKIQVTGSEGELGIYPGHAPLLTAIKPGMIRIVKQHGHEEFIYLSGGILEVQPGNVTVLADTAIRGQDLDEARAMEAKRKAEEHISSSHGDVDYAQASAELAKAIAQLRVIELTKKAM
Sequence of F1-ATPase (P0ABB4 2-460): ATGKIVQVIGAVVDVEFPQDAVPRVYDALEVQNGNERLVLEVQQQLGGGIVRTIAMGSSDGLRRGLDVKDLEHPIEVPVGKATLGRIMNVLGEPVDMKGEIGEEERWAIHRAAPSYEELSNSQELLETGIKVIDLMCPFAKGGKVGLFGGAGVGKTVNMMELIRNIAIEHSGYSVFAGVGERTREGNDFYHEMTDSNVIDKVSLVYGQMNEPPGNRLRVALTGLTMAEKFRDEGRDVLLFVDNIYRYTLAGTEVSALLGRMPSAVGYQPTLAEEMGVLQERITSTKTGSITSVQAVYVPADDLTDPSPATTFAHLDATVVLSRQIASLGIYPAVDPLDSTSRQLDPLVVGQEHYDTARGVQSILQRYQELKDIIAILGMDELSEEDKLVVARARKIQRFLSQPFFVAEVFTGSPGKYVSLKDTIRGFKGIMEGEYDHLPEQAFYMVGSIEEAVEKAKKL
Sequence of F1-ATPase (P0ABB0 whole entry): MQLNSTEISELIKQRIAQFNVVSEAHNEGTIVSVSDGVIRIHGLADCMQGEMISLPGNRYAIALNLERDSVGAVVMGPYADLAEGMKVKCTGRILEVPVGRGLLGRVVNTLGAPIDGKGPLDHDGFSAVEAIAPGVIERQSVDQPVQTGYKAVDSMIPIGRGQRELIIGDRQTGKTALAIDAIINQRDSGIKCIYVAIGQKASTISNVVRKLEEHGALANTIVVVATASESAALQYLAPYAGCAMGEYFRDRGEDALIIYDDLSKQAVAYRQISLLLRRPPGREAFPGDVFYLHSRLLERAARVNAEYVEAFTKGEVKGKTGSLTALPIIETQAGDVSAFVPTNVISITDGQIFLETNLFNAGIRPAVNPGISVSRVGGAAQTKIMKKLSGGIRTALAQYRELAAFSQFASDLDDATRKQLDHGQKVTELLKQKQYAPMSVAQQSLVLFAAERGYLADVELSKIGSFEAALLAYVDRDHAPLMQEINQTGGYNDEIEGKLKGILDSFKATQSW
Sequence of F1-ATPase (P0ABA4 whole entry, further chain): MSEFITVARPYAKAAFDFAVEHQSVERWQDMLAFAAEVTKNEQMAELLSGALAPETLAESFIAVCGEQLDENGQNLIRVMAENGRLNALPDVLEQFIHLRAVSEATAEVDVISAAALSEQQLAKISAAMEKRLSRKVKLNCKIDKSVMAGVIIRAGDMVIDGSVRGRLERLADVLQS
Sequence of F1-ATPase (P0ABA6 whole entry): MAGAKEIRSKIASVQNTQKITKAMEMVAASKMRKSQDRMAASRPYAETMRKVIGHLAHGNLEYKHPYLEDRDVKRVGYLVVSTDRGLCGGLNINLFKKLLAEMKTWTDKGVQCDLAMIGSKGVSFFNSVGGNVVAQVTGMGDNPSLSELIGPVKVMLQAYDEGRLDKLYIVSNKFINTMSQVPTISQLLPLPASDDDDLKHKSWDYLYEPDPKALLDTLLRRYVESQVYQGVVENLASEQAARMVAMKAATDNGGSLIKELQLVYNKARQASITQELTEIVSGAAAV

Compound | Membrane-bound ATPase Activity Maximum inhibition [1, 6] [%] | F1-ATPase Activity Maximum inhibition (F1-ATPase) [%] | IC50 (F1-ATPase) [µM] | NDH-2 NADH oxidase Maximum inhibition ([2]; strain BA14 membranes) [%] | NDH-1 Deamino-NADH oxidase Maximum inhibition (NDH-1 (Complex I)) [%] | extent of inhibition of E. coli ATP synthase [3] | other results
O=c1c(O)cc([C@H]2Oc3cc(O)cc(O)c3C[C@H]2O)cc2c([C@H]3Oc4cc(O)cc(O)c4C[C@H]3O)cc(O)c(O)c12 [TF1, theaflavin] | 85 | 85 | 4 | 75 | 95 | – | IC50 ([1]; Membrane-bound ATPase Activity IC50, membrane vesicles from wild type strain 1100): ~60 µM and 60 µM; IC50 [2]: 3 µM; IC50 (NDH-1 (Complex I)): 45 µM
O=C(O[C@@H]1Cc2c(O)cc(O)cc2O[C@@H]1c1cc(=O)c(O)c2c(O)c(O)cc([C@H]3Oc4cc(O)cc(O)c4C[C@H]3O)c2c1)c1cc(O)c(O)c(O)c1 [TF2A, theaflavin-3-gallate] | 95 | 90 | 3 | 95 | 95 | – | IC50 [1, 7]: 20 µM; IC50 [2, 8]: 3.5 µM
O=C(O[C@@H]1Cc2c(O)cc(O)cc2O[C@@H]1c1cc(O)c(O)c2c(=O)c(O)cc([C@H]3Oc4cc(O)cc(O)c4C[C@H]3O)cc12)c1cc(O)c(O)c(O)c1 [TF2B, theaflavin-3′-gallate] | 95 | 95 | 1.5 | 90 | 95 | – | IC50 [1, 7]: 15 µM; IC50 [2, 8]: 2.5 µM
NC12CC3CC(CC(C3)C1)C2 [amantidin] | – | – | – | – | – | complete inhibition | –
O=c1cc(-c2ccccc2)oc2cc(O)c(O)c(O)c12 [baicalein] | – | – | – | – | – | complete inhibition | –
Oc1cc(O)c2c(c1)O[C@H](c1ccc(O)c(O)c1)[C@H](O)C2 [epicatechin, (−) epicatechin] | – | – | – | – | – | complete inhibition | IC50 ([3]; read-out: IC50, E. coli ATP synthase): 4000 µM
O=c1c(O)c(-c2ccc(O)cc2O)oc2cc(O)cc(O)c12 [morin] | – | – | – | – | – | complete inhibition | –
Oc1cc(O)cc(/C=C/c2ccc(O)c(O)c2)c1 [piceatannol] | – | – | – | – | – | complete inhibition | –
CC(N)C12CC3CC(CC(C3)C1)C2 (stereo not shown) [rimantadin] | – | – | – | – | – | complete inhibition | –
COc1cc(C2Oc3cc([C@H]4Oc5cc(O)cc(O)c5C(=O)[C@@H]4O)ccc3OC2CO)ccc1O (stereo partly shown) [silibinin] | – | – | – | – | – | complete inhibition | –
(−) epigallocatechin gallate [EGCG, reference compound] | 95 | 90 | 4.5 | 65 | 90 | – | IC50 [1, 7]: ~30 µM and 30 µM; IC50 [4]: 17 µM; IC50 [2, 8]: 20 µM
theaflavin-3,3′-digallate [TF3] | – | – | – | – | – | – | concentration at which superoxide production was completely eliminated ([5]; NADH oxidation by each dehydrogenase): about 15 μM; effect on superoxide production ([5]; added at levels in the range of the IC50 value): superoxide did not increase, but rather decreased
